NLRP3 yeast inh: NALP3 inhibition in yeast | 330,000 tested, 0.39% active | inhibition, % at 10 µM | Yeast reconstituted NLRP3/ASC/caspase-1, beta-gal luminescence, 24 h | AID 2825;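 active means inhibition of 50% or more; inactive means inhibition below 50%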;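 further: plate controls were induced DMSO wells for no effect and uninduced yeast grown without galactose for full effect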
Calb FLC: affects C. albicans growth with fluconazole. growth inhibition, % (concentration not given with the values). 300,000 tested, 0.57% active. C. albicans CaCi-2 + fluconazole, Alamar Blue growth, 48 h;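 active means growth inhibition above about 58% in most replicates, limit read from the data, passing the limit was not always enough; inconclusive means exactly half the replicates above a set limit; inactive means most replicates below a set limit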;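 further: all wells also contain fluconazole at 8 µg/ml as a sub-toxic cotreatment; 0% = median of DMSO wells and 100% = median of geldanamycin control wells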
NALP1 yeast inh: inhibitors of NALP1 inflammasome in yeast; inhibition, % at 10 µM; S. cerevisiae NALP1/ASC/caspase-1 growth, X-gal OD620, 72 h; AID 2071; 280,000 tested, 0.61% active; in the data active means inhibition mostly above about 24%, no sharp cut-off; inactive means mostly below about 32%
ATG4B inh: inhibitors of human ATG4B cysteine protease. Q9Y4P1. ATG4B cleavage of LC3-PLA2, NBD-HPC fluorescence, 1 h. inhibition, % at 8.33 µM. 340,000 tested, 0.51% active. AID 504462; in the data active means inhibition above about 40%
ALR H2O2 inh: human ALR oxidase inhibition via reduced H2O2; inhibition, % (no concentration beside the values); AID 485317; P55789; 290,000 tested, 3.8% active; purified ALR, DTT oxidation, H2O2 HRP-luminol luminescence;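 active means mean replicate inhibition above about 79%, with every replicate also reaching it, limit read from the data; inconclusive means only one of the two criteria met; inactive means mean below limit and not every replicate reaching it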
Target sequence (P55789 whole entry, looked up): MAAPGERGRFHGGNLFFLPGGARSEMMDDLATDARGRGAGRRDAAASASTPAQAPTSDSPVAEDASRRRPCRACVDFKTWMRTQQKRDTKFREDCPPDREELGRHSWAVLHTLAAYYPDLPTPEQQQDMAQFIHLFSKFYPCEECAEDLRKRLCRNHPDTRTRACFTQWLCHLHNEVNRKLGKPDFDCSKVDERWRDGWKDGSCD
UCH37 DUB inh: human UCH37 deubiquitinating enzyme inhibition. Q9Y5K5. purified proteasome/UCH37, Ub-AMC cleavage fluorescence. inhibition, % (test concentration not listed). 330,000 tested, 0.33% active. AID 588478;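 active means mean inhibition over replicate wells above about 20%, limit read from the data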;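 further: 0% = compound-free wells with enzyme and 100% = wells lacking proteasome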
Target sequence (Q9Y5K5 whole entry, looked up): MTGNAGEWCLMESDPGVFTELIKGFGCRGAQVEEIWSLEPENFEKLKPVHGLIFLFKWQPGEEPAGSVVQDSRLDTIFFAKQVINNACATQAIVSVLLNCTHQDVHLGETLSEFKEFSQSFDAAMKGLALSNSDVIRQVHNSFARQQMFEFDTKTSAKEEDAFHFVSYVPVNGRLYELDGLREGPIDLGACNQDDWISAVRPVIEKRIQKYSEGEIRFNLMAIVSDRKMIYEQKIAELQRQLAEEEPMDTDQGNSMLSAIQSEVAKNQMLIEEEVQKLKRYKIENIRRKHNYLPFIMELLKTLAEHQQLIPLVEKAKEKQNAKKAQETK
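Reagent: Ub-AMC substrate; assay system: Proteasome-associated human UCH37 deubiquitinase; controls: no-proteasome and no-compound wells; read-out: % inhibition of Ub-AMC cleavage fluorescence; timing: 30 min preincubation with enzyme, 25 min cleavage at room temperature; signal: AMC fluorescence from Ub-AMC cleavage, excitation 355 nm, emission 460 nm; buffer or medium: Tris-HCl pH 7.4 plus ovalbumin, ATP-MgCl2, DTT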
* = called active by the depositor; ? = inconclusive; . = no result shown. This is a sample that favours compounds with a hit; in the whole collection about 4.8% have one here.

SMILES | NLRP3 yeast inh | Calb FLC | NALP1 yeast inh | ATG4B inh | ALR H2O2 inh | UCH37 DUB inh
Cc1ccc(S(=O)(=O)NNC(=O)NC23CC4CC(CC(C4)C2)C3)cc1 | 8 | -2 | 31 | 1 | 94* | 2
O=C(NC1CCCCCCC1)c1ccccc1O | 24 | -13 | 19 | 1 | . | -9
Cc1c(CC(=O)O)c(=O)oc2cc(OCc3nn[nH]n3)ccc12 | 10 | -5 | -8 | -9 | 2 | -82
Cc1nc2ccc(C(=O)O)cc2c2c1CC(C)S2 (configuration not stated) | 10 | 13 | 7 | 4 | 100* | -133
COc1ccc(NC2CCCN(C(=O)c3cc4ncccn4n3)C2)cc1 (configuration not stated) | 8 | 1 | 4 | -13 | 100* | 3
COc1ccc(N2CCN(C(=O)c3cccc(NC4=NC5CS(=O)(=O)CC5S4)c3)CC2)cc1 (configuration not stated) | 12 | -5 | -16 | -5 | 93* | -1
Cc1nc2ccc(S(=O)(=O)NC(C(=O)Nc3nccs3)C(C)C)cc2s1 (configuration not stated) | 0 | 4 | . | 1 | 92* | 0
Clc1ccc(OCCn2cnc3ccccc32)cc1 | 49 | -9 | 9 | -3 | -1 | 0
O=C(CSCc1ccccc1)Nc1ccc(S(=O)(=O)Nc2ncccn2)cc1 | 11 | -4 | 11 | -7 | 98* | 1
Cc1ccc(Cn2ccsc2=NC(=O)COC(=O)c2ccc(NC(=O)CC#N)cc2)cc1 | 11 | -7 | . | -13 | 52 | 1
CCOc1ccc(NC(=O)CSC2=NCCN2)cc1 | 10 | 1 | 16 | -6 | 99* | 5
COc1ccc(NCc2nnc(SCC(=O)Nc3ccccc3)n2C)cc1 | 7 | 4 | 11 | -3 | 94* | 0
CSc1ccc(-c2nc(CSCC(=O)NCCCN3CCCC3=O)c(C)o2)cc1 | -3 | 21 | 5 | 14 | 95* | 0
O=[N+]([O-])c1ccccc1C=NOCc1ccccc1 | . | . | . | . | . | 2
Fc1ccc(C=NNc2cccc(F)c2)cc1 | . | . | . | . | . | 2
Cc1cc(C)c2oc(C(=O)NC3CCS(=O)(=O)C3)cc(=O)c2c1 (configuration not stated) | 4 | -17 | -21 | 6 | -2 | -29
N/C(=N\O)c1cn(Cc2ccccc2Cl)c2ccccc12 | -12 | 34 | 8 | 19 | 99* | .
Cc1nc2ccccn2c1C(=O)NN=Cc1cc(C)n(-c2ccc(Br)cc2)c1C | . | . | . | . | . | -7
CC1(C)S/C(=N/N=Cc2cccs2)NC1=O | . | . | . | . | . | 13
COc1cnc(-c2ccccn2)nc1Sc1ccccc1 | 23 | 18 | 17 | 12 | 96* | 1
COc1ccc(/C=C2\S/C(=N/S(=O)(=O)c3cccs3)NC2=O)cc1 | 4 | -1 | -1 | 34 | 97* | 9
O=C(CCCCl)Nc1nc(-c2ccc3c(c2)OCCO3)cs1 | 24 | -9 | 8 | 10 | -15 | 1
COC(=O)c1ccc(COc2ccccc2C=NNS(=O)(=O)c2ccccc2)cc1 | . | . | . | . | . | 1
CCCCN1C(=O)/C(=C/C=C2\N(C)c3ccccc3C2(C)C)SC1=S | -1 | -1 | 26 | . | -8 | 15
Cc1ccc(Nc2n[nH]c(C)c2[N+](=O)[O-])cc1 | 40 | -7 | 26 | 34 | 70 | 4
SMILES | NLRP3 yeast inh | Calb FLC | NALP1 yeast inh | ATG4B inh | ALR H2O2 inh | UCH37 DUB inh
Cc1cc(NC(=NS(=O)(=O)c2ccc(Cl)cc2)c2ccc(F)cc2)no1 | . | . | . | . | . | 6
O=C(C[n+]1cccc(C=NO)c1)N1CCCc2ccccc21 | . | . | . | . | . | 1
CCOC(=O)NN=Cc1ccc(OC/C=C/c2ccccc2)cc1 | . | . | . | . | . | 3
Cc1cccc(OCCCC(=O)Nc2ccc(N(C)C)cc2)c1 | 20 | 1 | 14 | 4 | 92* | 3
Oc1ccc(/C=N/Nc2ccnc3cc(Cl)ccc23)c(O)c1 | 20 | 10 | . | -3 | -2 | .
O=C(NC1CCCC1)c1ccc(COCC(F)(F)C(F)F)o1 | 1 | -7 | -3 | 23 | 98* | 1
Cc1cccn2cc(-c3cccc(S(=O)(=O)N4CCOCC4)c3)nc12 | 4 | 1 | 16 | 0 | 96* | -2
Cc1nn(C)cc1C=NNC(=O)C(C)(C)Oc1ccc(Cl)cc1 | . | . | . | . | . | 3
CC(C)(C)c1cc2cccnc2n1Cc1cccc(Cl)c1 | 12 | -54 | 46* | 16 | 0 | -1
CC(C)N1C(=O)CCC1C(=O)N1CCN(c2ccc(F)cc2)CC1 (configuration not stated) | -4 | 3 | . | -7 | . | 1
Cc1ccc(C(=O)N2CCC3(CC2)Oc2ccc(Cl)cc2C(=O)C32CC(c3cccnc3)=NO2)s1 (configuration not stated) | 3 | 41 | . | -8 | . | 1
C/C(=N\Nc1ccc(Cl)cc1)c1ccncc1 | 2 | -11 | 17 | 6 | 99* | .
COc1cc(/C=N/N=C/c2c[nH]c(=O)c(C#N)c2Nc2ccccc2)ccc1O | -28 | -5 | . | -8 | 78* | .
CC(=NNC(=O)c1nn(C)cc1Br)c1cccc(NC(=O)C(C)(C)C)c1 | . | . | . | . | . | 1
O=c1c(O[C@@H]2O[C@H](CO)C(O)C2O)c(-c2ccc(O)c(O)c2)oc2cc(O)cc(O)c12 (some centres not stated) | 25 | . | . | -1 | 100* | 3
CCOC(=O)c1c(N2C(=O)C=CC2=O)sc(C)c1C | 5 | 0 | 53* | 0 | 44 | 0
Cn1nccc1C(=O)NN=Cc1ccccc1[N+](=O)[O-] | . | . | . | . | . | 7
CC(CC(C)C)=NNc1ccc([N+](=O)[O-])cc1[N+](=O)[O-] | . | . | . | . | . | 5
O=C(NN=Cc1cccnc1)c1ccc(Cl)cc1Cl | . | . | . | . | . | 3
C[C@H](NC(=O)OC(C)(C)C)C(=O)NN=CC1=Cc2ccccc2OC1 | . | . | . | . | . | -107
COC(=O)N/N=C/c1cn(Cc2ccccc2Cl)c2ccccc12 | 15 | 7 | 13 | 35 | 0 | .
COc1cc(CNc2cccc(F)c2)cc(Br)c1O | 0 | -5 | 32* | 3 | -2 | -2
Cc1cc(C)n2nc(C(=O)NN=Cc3cccs3)nc2n1 | . | . | . | . | . | 12
Cc1ccsc1C=NNC(=O)CNC(=O)c1c(F)cccc1Cl | . | . | . | . | . | 6
COc1ccc([N+](=O)[O-])cc1N(CC(=O)N1CCOCC1)S(C)(=O)=O | 8 | -13 | 42* | 5 | -5 | 4
O=C(Cc1ccccc1)NCC(=O)NN=Cc1cccnc1 | . | . | . | . | . | 2
CCOc1ccc2nc(N=NC3=C(O)CC(C)(C)CC3=O)sc2c1 | 5 | 89* | -33 | -8 | -16 | 10
CCOC(=O)c1[nH]c2ccccc2c1N=CN(C)C | -10 | -5 | . | -3 | 99* | -2
CCCCCC1CC1C(=O)NN=Cc1ccc(N(C)C)cc1 (configuration not stated) | . | . | . | . | . | -30
O=C(NCc1ccco1)c1c2c(nc3ccccc13)CCC2 | 2 | -15 | 7 | 8 | -8 | -2
